NS3 helicase inh = inhibitors of HCV NS3 helicase, primary screen, biochemical, Cy5 molecular beacon fluorescence; Hepatitis C virus NS3 helicase; NS3 helicase DNA unwinding; inhibition, % at 10.9 µM; 290,000 compounds, 0.56% hits; AID 1800, 2009;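 active means inhibition above the mean of all tested compounds plus 3 SD, set per campaign, cut at about 35% in these data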;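 further: 0% = DMSO wells and 100% = thioflavine S control wells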
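System: NS3 helicase fragment of HCV / Schedule: 1 h at 25 °C / Control set: DMSO alone as 0% and 110 µM thioflavine S as 100% / Reagent: Cy5/quencher beacon DNA duplex and ATP to start / Technique: Cy5 fluorescence / Replication: singlicate / Evaluation: % inhibition of end-to-start signal ratio versus controls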
PABP FP inh = PABP poly(A) RNA binding inhibitors, primary screen, biochemical, fluorescence polarization, uHTS. 290,000 compounds, 1% hits. inhibition, % at 35 µM. AID 2014, 2009;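 further: calls also rest on retests at 20 µM and on dose response follow-up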
eIF4H inh = human eIF4H binding inhibitors, primary screen, translation initiation inhibitor project, biochemical, uHTS, fluorescence polarization | AID 2012, 2009 | inhibition, % at 35 µM | Eukaryotic translation initiation factor 4H (Homo sapiens), Q15056 | eIF4H fluorescence polarization binding assay | 290,000 compounds, 0.94% hits;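 further: calls also rest on retests at 20 µM and on dose response follow-up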
MLLE-PAM2 inh = inhibitors of PABP1 MLLE–PAM2 peptide binding, primary screen, biochemical, fluorescence polarization, FITC-PAM2, GST-MLLE. inhibition, % at 20 µM. 360,000 compounds, 0.36% hits. AID 588489, 2011. Polyadenylate-binding protein 1 (Homo sapiens), P11940; in the data active means inhibition above about 35%, passing the limit was not always enough;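 further: plate controls were DMSO wells with GST-MLLE for no effect and wells lacking GST-MLLE protein for full effect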
EBNA-1 inh = EBNA-1 DNA-binding inhibitors, primary screen, biochemical, fluorescence polarization; inhibition, % at 14.8 µM; 300,000 compounds, 0.34% hits; in the data active means inhibition above about 28%
ZTA DNA inh = ZTA (EBV) inhibition in EBNA-1 counter-screen. P03206. ZTA-DNA binding, fluorescence polarization. 320,000 compounds, 0.15% hits. inhibition, % at 11 µM; in the data active means inhibition above about 33%
Target sequence (P03206 whole entry, looked up): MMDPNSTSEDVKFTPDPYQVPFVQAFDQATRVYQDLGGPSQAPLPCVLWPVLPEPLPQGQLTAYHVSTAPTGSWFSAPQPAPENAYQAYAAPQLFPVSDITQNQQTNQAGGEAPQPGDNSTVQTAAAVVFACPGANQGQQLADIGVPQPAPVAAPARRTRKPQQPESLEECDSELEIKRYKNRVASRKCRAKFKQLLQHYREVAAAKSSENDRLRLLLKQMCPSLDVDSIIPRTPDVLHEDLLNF
NS3 helicase cf = HCV NS3 helicase inhibitors, retest, confirmation, biochemical, Cy5 molecular beacon fluorescence, triplicate; shares compounds with NS3 helicase inh; NS3 helicase DNA unwinding; inhibition, % at 10.9 µM; 1,600 compounds, 31% hits;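 active means inhibition above the mean of all tested compounds plus 3 SD, cutoff set per campaign, cut at about 36% in these data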
DNA FID counter = compounds displacing fluorescent DNA intercalator, artefact control for HCV NS3 helicase inhibitor project, biochemical, FID fluorescence, triplicate; 1,600 compounds, 4% hits; shares compounds with NS3 helicase inh; AID 1945, 2009; inhibition, % at 7.9 µM; DNA fluorescent intercalator displacement; in the data active means inhibition above about 37%;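 further: 0% = vehicle and 100% = reference compound; higher means more displacement of ethidium bromide from the DNA hairpin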
DNA FID DR = compounds displacing fluorescent intercalator from DNA, dose response, counter-screen for HCV NS3 helicase inhibitor project, biochemical, fluorescence; IC50, µM; shares compounds with NS3 helicase inh; fluorescent intercalator displacement from DNA; 120 tested, under 10 active
* = called active by the depositor; ? = inconclusive; . = not tested or not shown. Only some compounds are listed: those with a hit (about 2.1% of all), similar ones and a draw of the others. Unless noted, how the calls were made is not given here.

SMILES | NS3 helicase inh | PABP FP inh | eIF4H inh | MLLE-PAM2 inh | EBNA-1 inh | ZTA DNA inh | NS3 helicase cf | DNA FID counter | others
O=C(COC(=O)c1c2c(nc3ccccc13)/C(=C/c1ccco1)CC2)NC1CCCC1 | 36.2* | 3.4 | 104.5 | -20.2 | . | . | 95.7* | 15.0 | DNA FID DR=>79.4
CC(=O)C1=C(C)NC(SCc2cccc3ccccc23)=C(C#N)C1c1ccco1 (configuration not stated) | 37.6* | 0.7 | 38.0 | -4.8 | -8.5 | -0.1 | -3.8 | -2.5
COC(=O)c1ccc(COc2ccccc2/C=C/C(=O)c2ccc(OCC(=O)O)cc2)cc1 | -27.2 | 21.4 | 6.9 | -11.9 | -17.0 | -1.9 | . | .
COc1ccc(/C=C/c2ccc3ccccc3[n+]2C)cc1OC | -0.3 | 3.3 | -9.8 | -149.0 | 1.6 | -0.4 | . | .
Nc1ccc(C(=O)N2CCN(S(=O)(=O)c3ccc4c(c3)OCCCO4)CC2)cc1[N+](=O)[O-] | . | . | . | -0.7 | . | -7.3 | . | .
CCn1cc(S(=O)(=O)Nc2cc(F)ccc2C)cn1 | 58.7* | -4.0 | 6.4 | 4.0 | 0.2 | 5.3 | -2.0 | -0.9
Cc1[nH]c(C)c(S(=O)(=O)N(C)Cc2ccccc2)c1C(=O)N1CCCC1 | 2.4 | -5.8 | -7.5 | -3.7 | 0.0 | 1.9 | . | .
COCCn1c(-c2ccc(Cl)cc2)cnc1SCC(=O)NCCc1ccc(OC)c(OC)c1 | 0.8 | 2.0 | -1.2 | -70.2 | 6.5 | 8.2 | . | .
O=C(/C=C/c1ccco1)Nc1nc(-c2ccc(F)c(F)c2)cs1 | 53.6* | 5.7 | -8.2 | . | 1.8 | 23.9 | -5.8 | 5.3
CCOc1ccccc1N1CCN(C(=O)Nc2ccc(Cl)c(Cl)c2)CC1 | 4.5 | 7.5 | -0.6 | . | 6.7 | 11.5 | . | .
COc1cccc(C(=O)N/N=C/c2ccc(OC)c(COc3ccccc3C(N)=O)c2)c1 | 43.2* | -2.0 | -5.1 | 9.5 | 3.0 | -11.9 | -11.8 | -41.5
O=C(CCN1C(=O)/C(=C/c2cccs2)SC1=S)Nc1cccc(C(=O)O)c1 | 36.4* | 2.4 | -2.5 | -85.3 | -6.0 | -9.3 | 58.0* | 4.1
Cc1ccc(C(=O)C2=C(O)C(=O)N(Cc3ccco3)C2c2cccc(Br)c2)o1 (configuration not stated) | 100.7* | 8.3 | 1.5 | 0.4 | -0.2 | 3.1 | 92.0* | -33.1
C/C(=N\NC(=O)c1cccc(F)c1)c1ccc(NC(=O)Cc2ccccc2)cc1 | -1.9 | 6.9 | 3.3 | -0.8 | . | . | . | .
O=C(NC(Cc1ccccc1)C(=O)O)/C(=C\c1ccc(Br)cc1)NC(=O)c1ccc(Br)o1 (configuration not stated) | 11.0 | -0.4 | -2.6 | 6.1 | 7.4 | 3.3 | . | .
CCn1cc(CNC(=O)c2ccc(Cl)c([N+](=O)[O-])c2)c(C)n1 | 36.0* | 5.1 | -0.8 | 14.6 | 4.1 | -0.4 | -13.3 | 1.2
Nn1c(Cc2cccc3ccccc23)nnc1SCc1c(Cl)cccc1Cl | 60.5* | 2.7 | 2.9 | -129.0 | 3.0 | 3.9 | -9.3 | -27.0
O=C(NCC(=O)N1CCN(C(c2ccccc2)c2ccccc2)CC1)c1ccccc1Br | . | . | . | -9.8 | . | . | . | .
Cc1cccn2c(=O)c3cc(C(=O)NC4CCCC4)c(=N)n(C4CCCCC4)c3nc12 | 40.0* | -1.3 | -7.3 | 12.0 | -7.4 | -22.4 | -13.6 | 18.0
Cc1[nH]c(C)c(S(=O)(=O)N(Cc2ccccc2)C(C)(C)C)c1C(=O)N1CCCC1 | 38.1* | 3.9 | -13.0 | 2.4 | -6.6 | 0.7 | -9.7 | -32.7
CCC(C(=O)OC)n1cnc2scc(-c3ccc(C)c(C)c3)c2c1=O (configuration not stated) | 0.0 | -2.8 | -1.7 | -6.6 | -1.3 | 5.6 | . | .
CCOC(=O)c1ccc(N2C(=O)C(O)=C(C(C)=O)C2c2ccc([N+](=O)[O-])cc2)cc1 (configuration not stated) | 45.3* | -2.9 | -14.2 | 1.9 | -9.5 | -0.1 | 36.3* | -22.7
CCOCCOC(=O)C1=C(C)Nc2ccc(C)cc2S1 | 1.1 | 3.8 | -1.9 | 31.5 | 1.6 | 3.5 | . | .
CC(=O)c1ccc2c(c1)C1C=CCC1C(C(=O)O)N2 (configuration not stated) | 50.6* | 89.4* | 101.1* | 18.5 | . | . | 90.5* | 0.9
Cc1cc(C(=O)CCC(=O)Nc2ncccc2C)c(C)s1 | . | . | . | -0.2 | -5.5 | 3.9 | . | .
SMILES | NS3 helicase inh | PABP FP inh | eIF4H inh | MLLE-PAM2 inh | EBNA-1 inh | ZTA DNA inh | NS3 helicase cf | DNA FID counter | others
CC(C)C[C@H](NC(=O)[C@H](Cc1ccccc1)n1c(=O)[nH]c2ccccc2c1=O)C(=O)N1CCC[C@@H]1C(=O)O | 39.0* | -3.7 | -1.9 | 13.1 | -15.6 | 0.0 | -20.8 | -22.8
Cc1cc(C)c2c(c1)C1C=CCC1C(c1ccc(S(=O)(=O)N3CCOCC3)cc1)N2 (configuration not stated) | 7.0 | 3.5 | -9.6 | 7.8 | 5.1 | -10.2 | . | .
Cc1cc(O)c(C2=Nc3ccccc3SC(c3ccc(Cl)cc3)C2)c(=O)o1 (configuration not stated) | 2.8 | 5.8 | -3.9 | 27.4 | -0.6 | -4.7 | . | .
O=C1c2ccc([N+](=O)[O-])cc2NC(c2ccco2)N1/N=C/c1ccco1 (configuration not stated) | 41.7* | 23.4 | 56.0* | -2.1 | 0.1 | -11.3 | -4.6 | 20.9
O=C(NCCCN1CCCC1=O)NC12CC3CC(CC(C3)C1)C2 | -9.2 | -2.1 | -3.0 | -1.1 | 1.1 | 4.3 | . | .
Cc1ccc(S(=O)(=O)n2nc(C)cc2N)cc1 | 13.7 | -14.5 | 32.9 | -6.1 | 7.6 | -3.5 | . | .
CCN(CC)S(=O)(=O)c1ccc(Cl)c(C(=O)OC)c1 | -4.8 | -0.5 | -15.8 | 1.6 | 5.8 | -2.6 | . | .
Cc1ccc(S(=O)(=O)Nc2cccc(C(=O)NCC(C)(C)N3CCOCC3)c2)cc1F | . | . | . | -3.4 | -6.1 | 6.2 | . | .
COc1ccc(N2CCN(C(=O)CN(c3ccccc3)S(=O)(=O)c3ccc(OC)cc3)CC2)cc1 | 39.9* | -14.1 | 0.1 | -1.4 | -10.4 | 1.9 | -14.9 | -25.7

From PubChem
